From ChEMBL document CHEMBL1130289, “Polyanion inhibitors of human immunodeficiency virus and other viruses. 5. Telomerized anionic surfactants derived from amino acids” (J Med Chem, 1997)

How the values were obtained:
[1] = test system: Human betaherpesvirus 5; experiment: Concentration required to inhibit HCMV(AD169) induced cytopathicity in HEL cells by 50%; assay type: functional, organism-based; conditions: Human betaherpesvirus 5, HEL
How it was run: (§1)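 Virus was added to the cell monolayers in the presence of compound. Incubation continued until the viral cytopathic effect was scored. IC50 is the concentration that reduced virus-induced cytopathicity by 50%.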

[2] = test system: Junin virus; experiment: Concentration required to inhibit Junin induced cytopathicity in Vero cells by 50%; assay type: functional, organism-based; conditions: Mammarenavirus juninense
[3] = test system: Mammalian orthoreovirus 1; experiment: Concentration required to inhibit reovirus-1 induced cytopathicity in Vero cells by 50%; assay type: functional, organism-based; conditions: Mammalian orthoreovirus 1, Vero; how it was run: as §1
[4] = test system: Human alphaherpesvirus 1; experiment: Concentration required to inhibit HSV-1(KOS) induced cytopathicity in E6SM cells by 50%; conditions: Human alphaherpesvirus 1, E6SM
[5] = test system: HEL; experiment: Minimum cytotoxic concentration required to cause a microscopically detectable alteration of normal cell morphology in HEL cells; assay type: functional, Homo sapiens
[6] = test system: Sindbis virus; experiment: Concentration required to inhibit Sindbis induced cytopathicity in Vero cells by 50%; assay type: functional, organism-based; how it was run: as §1
[7] = test system: Semliki Forest virus; experiment: Concentration required to inhibit forest induced cytopathicity in Vero cells by 50%; assay type: functional, organism-based; how it was run: as §1
[8] = test system: Human betaherpesvirus 5; experiment: Concentration required to inhibit HCMV(Davis) induced cytopathicity in HEL cells by 50%; assay type: functional, organism-based; conditions: Human betaherpesvirus 5, HEL; how it was run: as §1
[9] = test system: HeLa; experiment: Minimum cytotoxic concentration required to cause a microscopically detectable alteration of normal cell morphology in HeLa cells; assay type: functional, Homo sapiens
How it was run: (§2)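 Uninfected E6SM, HeLa or Vero cells were exposed to compound and examined by microscopy. MCC is the lowest concentration causing a detectable alteration of normal cell morphology.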

[10] = test system: Human alphaherpesvirus 2; experiment: Concentration required to inhibit HSV-2(G) induced cytopathicity in E6SM cells by 50%; conditions: Human alphaherpesvirus 2, E6SM
[11] = test system: Poliovirus 1; experiment: Concentration required to inhibit Polio-1 induced cytopathicity in HeLa cells by 50%; assay type: functional, organism-based; conditions: Enterovirus C
[12] = test system: Vaccinia virus; experiment: Concentration required to inhibit Vaccinia induced cytopathicity in E6SM cells by 50%; assay type: functional, organism-based; conditions: Orthopoxvirus vaccinia
[13] = test system: Human immunodeficiency virus 1; experiment: Concentration required to inhibit HIV-1 induced cytopathicity in MT-4 cells by 50%; assay type: functional, organism-based; conditions: Human immunodeficiency virus 1, MT4
How it was run: (§3)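 MT-4 cells were infected with HIV-1 (strain HTLV-IIIB/LAI) or HIV-2 (strain LAV-2 ROD) and exposed to compound. IC50 is the concentration that inhibited HIV-induced cytopathicity by 50%. Values are means of two separate experiments.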

[14] = test system: Human immunodeficiency virus 1; experiment: Concentration required to inhibit by 50% syncytium formation between MOLT-4 cells and HIV-1(IIIB); assay type: functional, organism-based; conditions: Human immunodeficiency virus 1, MOLT-4
How it was run: (§4)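 Uninfected MOLT-4 cells were co-cultured with HUT-78 cells chronically infected with HIV-1 (IIIB) or HIV-2 (ROD), in the presence of compound. The end point was syncytium formation, and IC50 is the concentration giving 50% inhibition. Values are means of two separate experiments.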

[15] = test system: Tacaribe virus; experiment: Concentration required to inhibit Tacaribe induced cytopathicity in Vero cells by 50%; assay type: functional, cell-based; conditions: Mammarenavirus tacaribeense
[16] = test system: Vesicular stomatitis virus; experiment: Concentration required to inhibit vesicular stomatitis induced cytopathicity in E6SM cells by 50%; assay type: functional, organism-based
[17] = test system: Human immunodeficiency virus 2; experiment: Concentration required to inhibit HIV-2 induced cytopathicity in MT-4 cells by 50%; assay type: functional, organism-based; conditions: Human immunodeficiency virus 2, MT4; how it was run: as §3
[18] = test system: CEM-4; experiment: Cytotoxic concentration required to reduce the viability of uninfected cells by 50% after 5 days of incubation in the presence on CEM-4 cells.; assay type: functional; conditions: Homo sapiens, CEM-4, 120 h
How it was run: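 Uninfected CEM-4 cells were incubated with compound for 5 days. CC50 is the concentration that reduced viability by 50%. Values average at least two separate experiments.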

[19] = test system: Human alphaherpesvirus 1; experiment: Concentration required to inhibit HSV-1 TK-(B2006) induced cytopathicity in E6SM cells by 50%; conditions: Human alphaherpesvirus 1, E6SM
[20] = test system: Vero; experiment: Minimum cytotoxic concentration required to cause a microscopically detectable alteration of normal cell morphology in Vero cells; assay type: functional, Chlorocebus sabaeus; how it was run: as §2
[21] = test system: E6SM; experiment: Minimum cytotoxic concentration required to cause a microscopically detectable alteration of normal cell morphology in E6SM cells; assay type: functional, Homo sapiens; how it was run: as §2
[22] = test system: MT4; experiment: Concentration required to reduce the viability of mock-infected MT-4 cells by 50%; assay type: functional; conditions: Homo sapiens
How it was run: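 Mock-infected MT-4 cells were exposed to compound. CC50 is the concentration that reduced cell viability by 50%. Values are means of two separate experiments.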

[23] = test system: Human respirovirus 3; experiment: Concentration required to inhibit parainfluenza-3 induced cytopathicity in Vero cells by 50%; assay type: functional, organism-based; conditions: Human respirovirus 3, Vero; how it was run: as §1
[24] = test system: Coxsackievirus; experiment: Concentration required to inhibit Coxsackie induced cytopathicity in HeLa cells by 50%; assay type: functional, organism-based; how it was run: as §1
[25] = test system: Human immunodeficiency virus 1; experiment: Inhibitory concentration required to inhibit HIV-induced cytopathicity in CEM-4 cells by 50% based in the MTT assay; assay type: functional, organism-based; conditions: Human immunodeficiency virus 1, CEM-4
[26] = test system: Human immunodeficiency virus 2; experiment: Concentration required to inhibit by 50% syncytium formation between MOLT-4 cells and HIV-2 (ROD) infected HUT-78 cells; assay type: functional, organism-based; conditions: Human immunodeficiency virus 2, MOLT-4; how it was run: as §4

SMILES: CCCCCCCCCCCCSCCCCCCCCCCCCCCCCCCCCCCCCCCCCCCCCCCCCCCCCCCCCCCCCCCC(=O)N(CC)CCCCCCCCCCC(=O)NC(CCC(=O)[O-])C(=O)O.[Na+] (stereo unspecified)
- IC50 [1]: 10 µg/mL
- IC50 [2]: > 50 µg/mL
- IC50 [3]: > 10 µg/mL
- IC50 [4]: 20 µg/mL
- MMC [5]: >50 µg/mL
- IC50 [6]: > 10 µg/mL
- IC50 [7]: > 10 µg/mL
- IC50 [8]: 5 µg/mL
- MMC [9]: >200 µg/mL
- IC50 [10]: > 40 µg/mL
- IC50 [11]: > 200 µg/mL
- IC50 [12]: > 40 µg/mL
- IC50 [13]: 0.1 µg/mL
- IC50 [14]: 6 µg/mL
- IC50 [15]: > 50 µg/mL
- IC50 [16]: > 40 µg/mL
- IC50 [17]: 7 µg/mL
- CC50 [18]: > 300 µg/mL
- IC50 [19]: 40 µg/mL
- MMC [20]: >40 µg/mL
- MMC [21]: 100 µg/mL
- CC50 [22]: > 250 µg/mL
- IC50 [23]: > 10 µg/mL
- IC50 [24]: > 200 µg/mL
- IC50 [25]: 1 µg/mL
- IC50 [26]: 30 µg/mL
